KCNK3 block – human KCNK3 channel inhibition, primary screen; O14649; CHO-KCNK3 thallium flux, FluxOR fluorescence; stronger effect = lower value; B-score at 10 µM; actives 0.84% (n = 340,000); AID 602410;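 active = B-score under library mean minus 4 SD, starting fluorescence ratio at most library mean plus 5 SD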;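 also: more negative B-score means stronger inhibition of thallium flux through KCNK3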
hERG rescue – shields human hERG channel from block by proarrhythmic agents. Q12809. actives 0.51% (n = 310,000). activation (rescue from dofetilide block), less the hit threshold, % at 10 µM. AID 1511. CHO-hERG, FluxOR thallium flux, dofetilide IC70 present;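 active = activation above the mean of controls blocked by dofetilide plus 5 SD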;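 also: thallium influx through hERG after potassium depolarization seen as dye fluorescence rise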
KCNQ1 inh – human KCNQ1 channel inhibition | CHO-K1 KCNQ1, FluxOR thallium flux fluorescence; stronger effect = higher value | B-score at 10 µM | AID 2642 | P51787 | actives 1.3% (n = 310,000);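 active = compounds whose thallium flux B-score, printed positive for inhibition, exceeds three library SD while starting fluorescence stays within three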;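 also: channel opened by potassium depolarization with thallium stimulus after 20 min compound exposure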
Target sequence (P51787 whole entry, looked up): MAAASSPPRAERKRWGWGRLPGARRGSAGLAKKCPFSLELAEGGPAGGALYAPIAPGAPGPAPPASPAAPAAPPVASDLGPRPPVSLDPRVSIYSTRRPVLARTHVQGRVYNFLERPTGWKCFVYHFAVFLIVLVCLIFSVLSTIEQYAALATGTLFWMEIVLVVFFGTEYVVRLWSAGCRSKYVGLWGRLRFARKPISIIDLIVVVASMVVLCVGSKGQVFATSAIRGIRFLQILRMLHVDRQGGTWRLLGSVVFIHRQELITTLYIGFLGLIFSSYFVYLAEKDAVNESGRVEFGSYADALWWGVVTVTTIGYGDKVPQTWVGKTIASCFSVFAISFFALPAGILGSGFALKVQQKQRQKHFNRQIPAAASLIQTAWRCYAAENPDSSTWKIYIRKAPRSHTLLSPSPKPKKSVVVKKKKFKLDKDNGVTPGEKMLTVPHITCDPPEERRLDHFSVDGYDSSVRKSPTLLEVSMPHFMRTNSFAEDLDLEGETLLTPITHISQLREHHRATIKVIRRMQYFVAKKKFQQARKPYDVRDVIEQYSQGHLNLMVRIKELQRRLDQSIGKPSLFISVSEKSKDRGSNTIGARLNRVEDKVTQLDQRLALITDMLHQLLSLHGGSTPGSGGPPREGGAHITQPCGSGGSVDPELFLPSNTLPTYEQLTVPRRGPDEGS
PHOSPHO1 inh – inhibitors of human PHOSPHO1 phosphatase. Q8TCT1. recombinant PHOSPHO1, absorbance phosphatase assay. inhibition, % at 13.3 µM. actives 1.1% (n = 290,000); in the data active = inhibition above about 60%
KCNK9 block – inhibitors of human KCNK9 two-pore domain potassium channel | Q9NPC2 | HEK293 KCNK9, FluxOR thallium flux fluorescence; stronger effect = lower value | B-score at 10 µM | actives 1.2% (n = 310,000);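 active = ratio B-score over 3 SD below the library mean, with starting fluorescence within 5 SD of its mean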;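 also: negative B-score means less thallium flux so channel inhibition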
KCNQ1 pot – human KCNQ1 channel potentiation or activation. CHO-K1 KCNQ1, thallium flux FluxOR fluorescence; stronger effect = higher value. B-score at 10 µM. actives 0.35% (n = 310,000);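 active = fluorescence ratio B-score, a plate-corrected score, at least three library SD, with initial intensity B-score within 5 SD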
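Medium – assay buffer, equal DMSO in all wells · Material – CHO-K1 cell line with stable KCNQ1 potassium channel expression · Signal – kinetic FluxOR thallium fluorescence, 10-s 1-Hz baseline, 110-s post-stimulus read · Compound – single concentration per compound, DMSO matched to controls · Schedule – 37 °C overnight plating, 90-min dark dye load, 20-min compound pretreatment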
KCNK9 block conf – human KCNK9 inhibitor confirmation; shares compounds with KCNK9 block; HEK293 KCNK9 cells, FluxOR thallium flux fluorescence; inhibition, % at 10 µM; actives 43% (n = 4,900);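 active = thallium signal inhibited by more than 5 SD of the compound-free buffer control wells, on both duplicate plates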;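 also: 0% = assay buffer control wells without compound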
Kir21 sel – selectivity of KCNK9 modulators against mouse Kir2.1; Kir2.1 cells, FluxOR thallium flux fluorescence; actives 4% (n = 4,900); shares compounds with KCNK9 block; AID 492993; inhibition, % at 10 µM;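 active = thallium signal drop more than 5 SD beyond the mean of the no-compound control wells, seen in both duplicate plates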;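 also: signal is fluorescence rise after thallium addition divided by baseline fluorescence; plate controls were assay buffer only for no effect and full block by chlorpromazine control for full effect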
HEK293 Tl ctr – second check of KCNK9 modulator effects in non-induced HEK293 cells. shares compounds with KCNK9 block. FluxOR thallium flux. actives 40% (n = 4,900). AID 492997. inhibition, % at 10 µM;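 active = thallium signal drop beyond 5 SD of the untreated control mean, on both duplicate plates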;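 also: plate controls were buffer only IC0 wells for no effect and SID17386958 at its maximal inhibitory level for full effect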
* hit, by the source's call; i = inactive; · = no result given. Shown are actives, neighbours in structure and some others; about 4% of the full set was active somewhere.

SMILES	KCNK3 block	hERG rescue	KCNQ1 inh	PHOSPHO1 inh	KCNK9 block	KCNQ1 pot	KCNK9 block conf	Kir21 sel	HEK293 Tl ctr
CCCCn1c(=O)c(C=Nc2ccc(Cl)cc2)c(O)n(Cc2ccco2)c1=O	i	-2	i	-4	i	i	i	i	i
Cc1ccc(-c2cc(-c3ccccc3)cc(-c3ccccc3)[n+]2-c2ccccc2)cc1	i	-46	i	·	-9.2*	i	75%*	79%*	34%*
CCc1ccc(CN2CCCC(C(=O)c3sccc3C)C2)o1 (stereo not given)	i	-10	i	32	i	i	·	·	·
O=C(O)c1ccccc1-c1ccc(C=C2C(=O)N(c3ccccc3)C(=S)N(c3ccccc3)C2=O)o1	i	-5	i	-138	i	i	·	·	·
CSc1ccc(CN2CCN(c3ccccc3C)CC2)cc1	i	-10	i	3	i	i	i	i	i
CN(C)CP(=O)(O)CN(C)C=O	i	0	i	2	i	i	·	·	·
O=C(c1ccc(Cl)cc1)C1CCCN(Cc2cccc3cnccc23)C1 (stereo not given)	i	-26	i	-7	i	i	i	i	i
COCc1ccc(CN2CCCC(C(=O)c3sccc3C)C2)o1 (stereo not given)	i	-7	i	8	i	i	i	i	i
O=c1c(C=NCc2cccs2)c(O)n(C2CCCCC2)c(=O)n1C1CCCCC1	i	-7	i	13	i	i	i	i	i
Cc1ccc(-c2cc(-c3ccc(C)cc3)[n+](-c3ccccc3)c(-c3ccc(C)cc3)c2)cc1	-18*	-39	9*	·	-19*	i	76%*	84%*	i
CN1C2CCC1/C(=C/c1ccccn1)C(=O)/C2=C\c1ccccn1	i	·	·	-7	·	·	·	·	·
CCCCN(Cc1ccccc1)C1CCN(CCc2ccccc2)CC1	i	-8	i	-29	i	i	i	i	i
N#Cc1ccccc1NC(=O)CN1CC=C(c2ccccc2)CC1	i	-6	i	28	i	i	·	·	·
Nc1ncc2[nH]cnc2n1	i	-3	i	·	i	i	·	·	·
CN1C(=O)NC(=O)/C(=C/c2ccc([N+](=O)[O-])o2)C1=O	i	-5	i	17	i	i	·	·	·
COc1ccccc1N1CCN(Cc2ccc(SC)cc2)CC1	i	-4	i	-14	i	i	·	·	·
O=C(c1ccc2c(c1)OCO2)C1CCCN(Cc2ccc(F)c(F)c2)C1 (stereo not given)	i	-13	i	58	i	i	·	·	·
FC(F)(F)c1ccc2c(c1)N(CCCN1CCN(CCCl)CC1)c1ccccc1S2	i	-14	i	64*	i	i	i	i	i
CCN(CC)C(=O)c1ccc(NC(=O)CCCSc2ccccc2)cc1	i	-15	i	36	i	i	·	·	·
COc1cccc(NP(=O)(Oc2ccccc2Cl)Oc2ccccc2Cl)c1	i	-2	i	1	-10*	i	38%*	i	38%*
O=C(c1ccc(Cl)cc1)C1CCCN(Cc2ccc3c(c2)OCCO3)C1 (stereo not given)	i	-8	i	37	i	i	i	i	i
c1ccc(CCCN2CCN(CCOC(c3ccccc3)c3ccccc3)CC2)cc1	i	-17	i	·	i	i	i	i	i
CCc1ccc(CN2CCN(Cc3ccc(SC)cc3)CC2)cc1	i	-8	i	21	i	i	i	60%*	i
CC(C)CN1CCN(Cc2ccc(C(F)(F)F)cc2)CC1CCO (stereo not given)	i	-12	i	24	i	i	·	·	·
O=C(c1cn(Cc2ccccc2)c2ccccc12)N1CCCCC1	i	-9	i	41	i	i	·	·	·
